Consider three compounds from ChEMBL document CHEMBL1765003, “Discovery of (1S,2R,3R)-2,3-dimethyl-2-phenyl-1-sulfamidocyclopropanecarboxylates: novel and highly selective aggrecanase inhibitors” (J Med Chem, 2011).

Molecules are shown by their SMILES. pIC50: −log10 of the molar value.

What is called pIC50 is −log10 of the IC50, conventionally taken in molar units. The term AUC denotes the area under the concentration-time curve, a measure of exposure. For orientation: half-life means the time needed for the level to fall by half in the phase considered. The term clearance denotes the rate of elimination divided by the concentration. Lower therefore signals inefficient removal. As usually defined, the Cmax is the maximum level reached in the sampled fluid or tissue.

The target of one data set is Cytochrome P450 2C9 (Homo sapiens, UniProt P11712). In words: Inhibition of CYP2C9 at up to 50 uM. The class given is ADME.
The next data set deals with Cytochrome P450 2D6 (Homo sapiens, UniProt P10635). In words: Inhibition of CYP2D6 at up to 50 uM. Type of data set: ADME.
The target of data set [1] is T1, A disintegrin and metalloproteinase with thrombospondin motifs 5 (Homo sapiens, UniProt Q9UNA0).
T1 sequence (Q9UNA0 whole entry): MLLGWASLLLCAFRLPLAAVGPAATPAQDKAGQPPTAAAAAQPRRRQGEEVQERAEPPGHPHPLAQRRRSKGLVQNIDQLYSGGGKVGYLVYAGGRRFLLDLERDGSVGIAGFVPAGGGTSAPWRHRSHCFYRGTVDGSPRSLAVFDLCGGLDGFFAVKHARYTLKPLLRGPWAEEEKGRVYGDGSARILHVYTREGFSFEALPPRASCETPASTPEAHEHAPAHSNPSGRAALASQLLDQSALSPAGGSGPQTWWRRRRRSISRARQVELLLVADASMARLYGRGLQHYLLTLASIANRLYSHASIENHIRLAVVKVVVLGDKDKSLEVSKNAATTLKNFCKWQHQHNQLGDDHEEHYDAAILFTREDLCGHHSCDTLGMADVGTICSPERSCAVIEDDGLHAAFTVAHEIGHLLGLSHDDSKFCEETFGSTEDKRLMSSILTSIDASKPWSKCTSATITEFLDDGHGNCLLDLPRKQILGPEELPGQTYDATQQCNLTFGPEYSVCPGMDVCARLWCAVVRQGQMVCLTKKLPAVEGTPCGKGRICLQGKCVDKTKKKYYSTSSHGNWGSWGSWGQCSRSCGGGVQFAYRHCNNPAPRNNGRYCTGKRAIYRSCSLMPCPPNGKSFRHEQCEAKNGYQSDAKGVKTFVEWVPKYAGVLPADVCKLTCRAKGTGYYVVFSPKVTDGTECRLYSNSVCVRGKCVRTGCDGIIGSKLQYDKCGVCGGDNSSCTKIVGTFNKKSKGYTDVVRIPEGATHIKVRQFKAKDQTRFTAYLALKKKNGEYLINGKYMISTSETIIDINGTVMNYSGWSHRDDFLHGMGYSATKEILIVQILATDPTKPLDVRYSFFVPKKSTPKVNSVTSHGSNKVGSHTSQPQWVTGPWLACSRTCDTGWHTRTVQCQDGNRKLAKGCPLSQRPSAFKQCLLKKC
The experiment in a line: Inhibition of human recombinant aggrecanase 2 after 150 mins by fluorescence plate reader.

The nature of data set [2]: AUC in Sprague-Dawley rat at 10 mg/kg, po. The class given is ADME, organism-based. On the set-up: dose 10 mg/kg, route oral. To be noted: plasma.
A further data set deals with T2, Interstitial collagenase (Homo sapiens, UniProt P03956).
T2 sequence (P03956 whole entry): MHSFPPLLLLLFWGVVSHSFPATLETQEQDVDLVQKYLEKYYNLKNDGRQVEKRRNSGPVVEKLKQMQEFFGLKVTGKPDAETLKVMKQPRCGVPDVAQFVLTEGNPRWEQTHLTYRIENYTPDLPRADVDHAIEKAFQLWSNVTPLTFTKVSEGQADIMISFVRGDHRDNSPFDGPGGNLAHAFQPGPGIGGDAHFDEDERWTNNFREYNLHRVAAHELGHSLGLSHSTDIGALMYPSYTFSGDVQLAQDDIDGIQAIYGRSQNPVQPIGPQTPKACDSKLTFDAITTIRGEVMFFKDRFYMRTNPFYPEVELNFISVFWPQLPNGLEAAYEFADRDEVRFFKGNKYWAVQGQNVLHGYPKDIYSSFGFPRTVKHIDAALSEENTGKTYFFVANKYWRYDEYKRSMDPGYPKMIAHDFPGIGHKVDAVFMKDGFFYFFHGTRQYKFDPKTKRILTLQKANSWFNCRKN
In words: Inhibition of human recombinant MMP1 after 60 mins by fluorescence plate reader. An outline of the steps: (§1)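 Recombinant human enzyme at 20 ng/mL with 10 μM MOCAc-Lys-Pro-Leu-Gly-Leu-A2pr(Dnp)-Ala-Arg-NH₂, in 100 mM Tris-HCl pH 7.5, 150 mM NaCl, 10 mM CaCl₂, 0.05% Brij-35. Enzyme pretreated with inhibitor for 15 min at 25 °C, then substrate added. Fluorescence (ex 325, em 405 nm) read at 60 min. IC50 taken from three points in the linear range; mean of ≥2 determinations.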

Data set [3] can be described thus: Half life in Sprague-Dawley rat at 10 mg/kg, po. Type of data set: ADME, organism-based. Also on record: dose 10 mg/kg, route oral. The note with it: in vivo.
The next data set concerns the target T3, Cytochrome P450 1A2 (Homo sapiens, UniProt P05177).
T3 sequence (P05177 whole entry): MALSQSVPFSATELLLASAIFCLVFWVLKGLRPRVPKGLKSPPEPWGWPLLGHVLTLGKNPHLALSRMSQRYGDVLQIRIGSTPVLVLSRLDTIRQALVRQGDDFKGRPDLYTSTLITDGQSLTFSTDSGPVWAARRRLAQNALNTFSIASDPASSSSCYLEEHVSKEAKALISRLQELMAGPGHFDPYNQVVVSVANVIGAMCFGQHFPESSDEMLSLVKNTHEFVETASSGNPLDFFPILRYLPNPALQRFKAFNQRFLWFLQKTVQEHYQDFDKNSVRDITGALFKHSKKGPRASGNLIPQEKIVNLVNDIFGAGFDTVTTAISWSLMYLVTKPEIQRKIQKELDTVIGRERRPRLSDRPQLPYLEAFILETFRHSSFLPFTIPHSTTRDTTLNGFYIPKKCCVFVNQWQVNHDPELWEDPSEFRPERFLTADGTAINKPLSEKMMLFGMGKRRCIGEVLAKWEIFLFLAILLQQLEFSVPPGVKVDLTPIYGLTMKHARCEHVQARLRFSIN
The experiment in a line: Inhibition of CYP1A2 at up to 50 uM. The class given is ADME.

Data set [4] deals with Disintegrin and metalloproteinase domain-containing protein 17 (Homo sapiens, UniProt P78536). In words: Inhibition of human recombinant TACE after 60 mins by fluorescence plate reader. An outline of the steps:
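rh-TACE at 80 ng/mL with 10 μM MCA-Pro-Leu-Ala-Gln-Ala-Val-Dpa-Arg-Ser-Ser-Ser-Arg-NH₂, in 100 mM Tris-HCl pH 7.5, 150 mM NaCl, 10 mM CaCl₂, 0.05% Brij-35. Inhibitor preincubated for 15 min at 25 °C. Fluorescence (ex 325/em 405 nm) read at 60 min. IC50 from three linear-range points; mean of ≥2.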

A further data set has as its target T4, Cytochrome P450 2A6 (Homo sapiens, UniProt P11509).
T4 sequence (P11509 whole entry): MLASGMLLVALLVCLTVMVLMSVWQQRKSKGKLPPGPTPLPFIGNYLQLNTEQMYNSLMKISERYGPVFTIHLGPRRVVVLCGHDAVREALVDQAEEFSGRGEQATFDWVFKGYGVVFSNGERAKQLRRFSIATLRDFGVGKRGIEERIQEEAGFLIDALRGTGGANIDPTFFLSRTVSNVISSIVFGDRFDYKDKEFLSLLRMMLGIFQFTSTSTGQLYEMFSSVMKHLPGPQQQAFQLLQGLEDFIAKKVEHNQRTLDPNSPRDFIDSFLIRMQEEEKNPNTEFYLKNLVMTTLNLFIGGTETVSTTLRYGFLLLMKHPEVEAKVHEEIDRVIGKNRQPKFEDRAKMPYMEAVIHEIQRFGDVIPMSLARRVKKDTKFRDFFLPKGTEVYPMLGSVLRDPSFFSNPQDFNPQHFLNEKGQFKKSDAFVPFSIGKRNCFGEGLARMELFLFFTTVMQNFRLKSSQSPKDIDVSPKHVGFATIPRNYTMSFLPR
The experiment in a line: Inhibition of CYP2A6 at up to 50 uM. The class given is ADME.

Data set [5] has as its target Matrix metalloproteinase-14 (Homo sapiens, UniProt P50281). The experiment in a line: Inhibition of human recombinant MMP14 after 60 mins by fluorescence plate reader. An outline of the steps:
as §1

For the next data set, the target named is Cytochrome P450 3A4 (Homo sapiens, UniProt P08684). In words: Inhibition of CYP3A4 at up to 50 uM. Type of data set: ADME.
Data set [6] can be described thus: Clearance in Sprague-Dawley rat at 1 mg/kg, iv. The class given is ADME, organism-based. On the set-up: dose 1 mg/kg, route intravenous. To be noted: in vivo. An outline of the steps:
(§2)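 Intravenous dose of 1 mg/kg. Blood sampled at 0.50, 1, 2, 4, 8 and 24 h. Plasma obtained by centrifugation at 10 000 rpm for 5 min and kept at −20 °C until analysis.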

The nature of data set [7]: Volume of distribution at steady state in Sprague-Dawley rat at 1 mg/kg, iv. The class given is ADME, organism-based. To be noted: in vivo, read-out: Vdss. Also on record: dose 1 mg/kg, route intravenous. An outline of the steps:
as §2

The nature of data set [8]: Oral bioavailability in Sprague-Dawley rat at 10 mg/kg. The class given is ADME, organism-based. The note with it: Sprague-Dawley, in vivo.
Data set [9] can be described thus: Cmax in Sprague-Dawley rat at 10 mg/kg, po. Type of data set: ADME, organism-based. Also on record: dose 10 mg/kg, route oral. The note with it: in vivo.
In the next data set the target is Cytochrome P450 2C19 (Homo sapiens, UniProt P33261). In words: Inhibition of CYP2C19 at up to 50 uM. The class given is ADME.
For a further data set, the species on record is Homo sapiens. In words: Selectivity ratio of IC50 for human recombinant MMP14 to IC50 for human recombinant aggrecanase 2.

Sequence of Disintegrin and metalloproteinase domain-containing protein 17 (P78536 whole entry, the tested form may be a part): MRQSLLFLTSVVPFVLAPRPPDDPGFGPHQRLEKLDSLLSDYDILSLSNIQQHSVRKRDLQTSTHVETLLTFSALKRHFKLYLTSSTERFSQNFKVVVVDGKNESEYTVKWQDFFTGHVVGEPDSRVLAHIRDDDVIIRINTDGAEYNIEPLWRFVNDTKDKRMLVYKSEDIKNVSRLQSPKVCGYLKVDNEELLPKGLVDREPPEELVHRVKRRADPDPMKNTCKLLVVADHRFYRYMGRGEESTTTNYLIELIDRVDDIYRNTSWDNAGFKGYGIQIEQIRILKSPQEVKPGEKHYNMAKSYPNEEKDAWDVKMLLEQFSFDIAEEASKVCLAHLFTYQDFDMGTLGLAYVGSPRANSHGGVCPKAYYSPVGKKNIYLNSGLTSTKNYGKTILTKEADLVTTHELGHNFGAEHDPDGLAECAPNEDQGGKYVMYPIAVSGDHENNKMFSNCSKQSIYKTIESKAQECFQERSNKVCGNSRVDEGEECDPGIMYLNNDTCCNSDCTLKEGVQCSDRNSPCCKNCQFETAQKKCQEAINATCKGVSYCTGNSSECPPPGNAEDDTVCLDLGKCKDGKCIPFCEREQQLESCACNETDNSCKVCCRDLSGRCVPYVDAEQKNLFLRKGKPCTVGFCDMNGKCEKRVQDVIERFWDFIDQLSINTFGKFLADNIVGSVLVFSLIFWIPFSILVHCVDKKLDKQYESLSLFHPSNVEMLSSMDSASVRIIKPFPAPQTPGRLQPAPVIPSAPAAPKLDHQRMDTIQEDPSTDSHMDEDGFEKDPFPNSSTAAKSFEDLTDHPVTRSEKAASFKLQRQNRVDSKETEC
Sequence of Cytochrome P450 2C19 (P33261 whole entry): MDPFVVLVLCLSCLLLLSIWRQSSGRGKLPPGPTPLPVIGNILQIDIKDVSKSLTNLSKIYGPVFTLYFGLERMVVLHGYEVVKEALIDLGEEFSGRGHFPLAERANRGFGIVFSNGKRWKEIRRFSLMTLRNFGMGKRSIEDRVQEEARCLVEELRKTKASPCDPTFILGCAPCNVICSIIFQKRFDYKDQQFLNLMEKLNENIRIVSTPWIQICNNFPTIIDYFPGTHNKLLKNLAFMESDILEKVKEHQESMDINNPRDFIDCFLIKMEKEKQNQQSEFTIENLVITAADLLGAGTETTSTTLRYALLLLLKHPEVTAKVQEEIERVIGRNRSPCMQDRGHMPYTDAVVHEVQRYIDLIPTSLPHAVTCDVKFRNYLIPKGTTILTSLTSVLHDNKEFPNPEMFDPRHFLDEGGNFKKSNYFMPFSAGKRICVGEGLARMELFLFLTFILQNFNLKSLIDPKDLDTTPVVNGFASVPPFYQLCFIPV
Sequence of Cytochrome P450 2C9 (P11712 whole entry): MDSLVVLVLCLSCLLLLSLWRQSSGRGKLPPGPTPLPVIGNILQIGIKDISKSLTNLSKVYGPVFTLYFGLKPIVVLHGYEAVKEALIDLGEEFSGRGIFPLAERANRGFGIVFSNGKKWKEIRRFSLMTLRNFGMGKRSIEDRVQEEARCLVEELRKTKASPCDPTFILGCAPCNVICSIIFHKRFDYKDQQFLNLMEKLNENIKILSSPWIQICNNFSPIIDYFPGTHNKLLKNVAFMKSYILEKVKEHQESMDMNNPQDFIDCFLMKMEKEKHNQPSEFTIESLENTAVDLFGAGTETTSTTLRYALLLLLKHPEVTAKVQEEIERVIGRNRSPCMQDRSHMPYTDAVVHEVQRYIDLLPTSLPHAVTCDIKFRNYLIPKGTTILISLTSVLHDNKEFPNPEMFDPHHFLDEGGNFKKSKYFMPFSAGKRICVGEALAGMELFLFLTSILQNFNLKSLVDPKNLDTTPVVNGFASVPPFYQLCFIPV
Sequence of Cytochrome P450 2D6 (P10635 whole entry): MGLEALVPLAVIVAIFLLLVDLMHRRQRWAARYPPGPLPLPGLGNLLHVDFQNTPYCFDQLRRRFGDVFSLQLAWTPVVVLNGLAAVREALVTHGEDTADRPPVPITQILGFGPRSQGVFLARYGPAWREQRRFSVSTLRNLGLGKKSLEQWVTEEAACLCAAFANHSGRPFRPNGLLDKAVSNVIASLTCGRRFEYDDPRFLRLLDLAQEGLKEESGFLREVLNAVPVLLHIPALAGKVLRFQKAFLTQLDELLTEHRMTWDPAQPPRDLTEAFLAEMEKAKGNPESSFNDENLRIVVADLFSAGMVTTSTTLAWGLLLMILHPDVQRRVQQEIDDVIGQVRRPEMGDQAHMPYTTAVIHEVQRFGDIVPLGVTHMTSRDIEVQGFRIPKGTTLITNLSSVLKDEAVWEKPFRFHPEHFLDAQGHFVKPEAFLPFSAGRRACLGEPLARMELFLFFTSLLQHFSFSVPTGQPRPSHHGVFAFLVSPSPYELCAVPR
Sequence of Cytochrome P450 3A4 (P08684 whole entry): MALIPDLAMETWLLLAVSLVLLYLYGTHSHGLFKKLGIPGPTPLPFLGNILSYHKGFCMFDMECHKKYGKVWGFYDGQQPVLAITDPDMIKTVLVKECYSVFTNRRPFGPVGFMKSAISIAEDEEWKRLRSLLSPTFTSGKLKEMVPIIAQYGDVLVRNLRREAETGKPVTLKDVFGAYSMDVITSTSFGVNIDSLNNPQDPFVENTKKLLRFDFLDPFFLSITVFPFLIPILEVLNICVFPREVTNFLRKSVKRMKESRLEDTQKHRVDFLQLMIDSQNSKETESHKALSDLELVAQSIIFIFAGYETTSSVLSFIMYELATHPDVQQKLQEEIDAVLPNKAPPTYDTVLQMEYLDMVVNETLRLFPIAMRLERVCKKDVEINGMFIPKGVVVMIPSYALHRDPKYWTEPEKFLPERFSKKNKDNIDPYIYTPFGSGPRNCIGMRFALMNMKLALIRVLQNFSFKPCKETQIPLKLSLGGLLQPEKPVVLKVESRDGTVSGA

`C[C@@H]1CN(S(=O)(=O)N[C@@]2(C(=O)O)[C@H](C)[C@]2(C)c2ccccc2)CCN1c1cc(C(F)F)on1`: the “inhibition (INH)” value against Cytochrome P450 2C9, against Cytochrome P450 2D6, at Cytochrome P450 1A2, on Cytochrome P450 2A6, on Cytochrome P450 3A4 and on Cytochrome P450 2C19 was “Not Active” in each case. For the same compound, the pIC50 in data set [1] was 7.77; at Interstitial collagenase, under 5.00; in data set [4], under 5.00; in data set [5], under 5.00. In addition, the AUC in data set [2] turned out to be 17.8 µM·h. The half-life in data set [3] is 1.9 h. For the same compound, the clearance in data set [6] is 11.7 mL/min/kg. Also, the Vd in data set [7] came out at 1.9 L/kg. Further, the bioavailability in data set [8] was 64%. In data set [9], this compound had a Cmax of 4.9 µM.

Consider `C[C@@H]1CN(S(=O)(=O)N[C@@]2(C(=O)O)[C@H](C)[C@]2(C)c2ccccc2)CCN1c1ccc(C#N)s1`, for which the “inhibition (INH)” value at Cytochrome P450 2C9, against Cytochrome P450 2D6, against Cytochrome P450 1A2, against Cytochrome P450 2A6, against Cytochrome P450 3A4 and at Cytochrome P450 2C19 was “Not Active” in each case. In addition, the pIC50 is 7.54 in data set [1], under 5.00 at Interstitial collagenase, under 5.00 in data set [4] and under 5.00 in [5]. The compound further returned an AUC in data set [2] of 88.4 µM·h. This compound also showed a half-life in data set [3] of 4.5 h. The same compound gave a clearance in data set [6] of 4.83 mL/min/kg. The Vd in data set [7] is 2.6 L/kg. In addition, the bioavailability in [8] is 119%. Also, in [9], the Cmax came to 15.9 µM.

In the case of `C[C@@H]1CN(S(=O)(=O)N[C@@]2(C(=O)O)[C@H](C)[C@@H]2c2ccccc2)CCN1c1cc(C(F)F)on1`, the pIC50 in data set [1] was 7.57; at Interstitial collagenase, under 5.00; in data set [4], under 5.00; in data set [5] it was 5.27. The Ratio IC50 in the data set filed under Homo sapiens turned out to be 200.
